Screening results from PubChem.
CSC inhib = cancer stem cell viability inhibitors, primary screen, luminescence; AID 2717, 2010; hit rate 1.1% among 300,000; inhibition, % at 7.5 µM; cancer stem cell-like cells viability; in the data active = inhibition above about 75%; inconclusive = no clear call, values can overlap the other calls; tested in HMLE shEcad cells
GRIN3A LBD mod = binders of NR3A ligand-binding domain, primary screen, biophysical, differential scanning fluorimetry, uHTS; Glutamate receptor ionotropic, NMDA 3A (GRIN3A) ligand-binding domain; NR3A LBD differential scanning fluorimetry, Tm shift; 0% = protein alone, 100% = glycine-bound protein; Tm shift relative to glycine control, % at 25 µM; hit rate 2.5% among 340,000;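 active = melting temperature shift of at least 10% of the positive control shift, at one fixed dose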
CHOP inh = inhibitors of CHOP promoter induction, primary screen, cell-based, unfolded protein response, luciferase reporter; CHO-K1 CHOP-promoter luciferase, tunicamycin-induced, 15-18 h; inhibition, % at 10 µM; hit rate 3.8% among 220,000; AID 2732, 2010;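 active = compounds that reduced the stress-induced luciferase reporter signal by more than about 70% of percent inhibition, limit read from the data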;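 note: 0% = tunicamycin plus vehicle and 100% = wells without tunicamycin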
T cruzi inh = inhibitors of intracellular T. cruzi growth, primary screen, luminescence, NIH3T3 host cells | T. cruzi beta-gal in NIH3T3, 90 h | inhibition, % (no concentration beside the values) | hit rate 1.4% among 300,000;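 active = mean inhibition across valid replicates above about 55%, limit read from the data; inconclusive = mean below that limit but half or more replicates reach it; inactive = mean below it, under half of replicates reach it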;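 note: signal also drops with host cell toxicity which is not excluded here; 0% = plate median of DMSO wells and 100% = zero luminescence signal; higher percent means less beta-gal luminescence so fewer parasites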
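Assay system: NIH/3T3 fibroblasts plus reporter T. cruzi. Amount: NIH/3T3 cells, 5,000 per well. Buffer or medium: DMEM, 2% fetal bovine serum. Doses: compound pinned at 50 nL/well, DMSO. Schedule: ≥90 h infection period, 3 h prior cell attachment. Signal: luminescent β-galactosidase signal after 60 min lysis. Read-out: parasite load inhibition, %.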
Beta cell apopt = inhibitors of cytokine-induced beta cell apoptosis, primary screen, luminescence | hit rate 0.8% among 300,000 | protection from apoptosis, % (concentration not given with the values) | INS-1E cytokine-induced death, ATP luminescence, 48 h; percent of positive-control rescue, neutral wells zero;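 active = Every replicate reaches about 75%, or at least half do and their mean reaches it too, limit read from the data; inconclusive = At least half of replicates reach the limit but their mean does not; inactive = Under half of replicates reach the limit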;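 note: 0% = cytokine-treated negative control wells and 100% = positive control rescue; higher means more ATP so stronger rescue from cytokine killing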
PREPL inhibitor = PREPL enzyme inhibitors, primary screen, biochemical, fluorescence polarization. inhibition, % at 5.96 µM. Prolyl endopeptidase-like (Homo sapiens), Q4J6C6. hit rate 0.68% among 320,000. AID 2751, 2010. recombinant PREPL, fluorescence polarization activity-based probe; in the data active = inhibition above about 43%;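 note: 0% = enzyme with DMSO and 100% = wells lacking enzyme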
Target sequence (Q4J6C6 whole entry, looked up): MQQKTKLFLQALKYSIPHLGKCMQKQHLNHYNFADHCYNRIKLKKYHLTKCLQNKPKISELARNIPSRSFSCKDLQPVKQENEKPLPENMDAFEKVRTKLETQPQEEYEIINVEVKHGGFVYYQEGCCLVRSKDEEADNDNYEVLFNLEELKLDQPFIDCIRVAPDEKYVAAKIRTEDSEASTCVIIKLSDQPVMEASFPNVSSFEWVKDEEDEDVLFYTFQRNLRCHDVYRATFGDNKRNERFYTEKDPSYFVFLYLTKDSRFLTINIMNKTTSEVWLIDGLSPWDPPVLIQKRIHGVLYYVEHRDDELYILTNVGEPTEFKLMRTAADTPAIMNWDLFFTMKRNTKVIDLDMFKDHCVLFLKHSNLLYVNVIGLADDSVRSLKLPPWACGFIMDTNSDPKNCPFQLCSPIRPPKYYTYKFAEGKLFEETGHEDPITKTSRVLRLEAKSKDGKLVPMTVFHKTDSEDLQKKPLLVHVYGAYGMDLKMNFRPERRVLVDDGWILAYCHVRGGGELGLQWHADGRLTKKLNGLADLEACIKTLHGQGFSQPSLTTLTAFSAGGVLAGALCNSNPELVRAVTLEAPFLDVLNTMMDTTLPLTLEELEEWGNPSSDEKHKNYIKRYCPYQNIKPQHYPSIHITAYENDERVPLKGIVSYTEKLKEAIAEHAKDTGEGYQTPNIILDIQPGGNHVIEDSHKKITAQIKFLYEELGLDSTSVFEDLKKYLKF
The depositor's hits bear a star; ? = inconclusive; nt = not tested or not shown. An excerpt weighted towards active compounds, which were near 6.7% of everything screened.

SMILES	CSC inhib	GRIN3A LBD mod	CHOP inh	T cruzi inh	Beta cell apopt	PREPL inhibitor
COC(=O)c1ccc(NC(=O)Nc2ccc(OC)c(OC)c2)cc1	8	21*	-23	-14	-2	14
CCCSc1nc(C)c(C(C)=O)cc1C#N	1	0	70*	9	-2	1
COc1ccc(NC(=O)COC(=O)Cc2c[nH]c3ccccc23)cc1Cl	nt	20*	nt	nt	1	18
CNc1ccc2c3c(cccc13)C(=O)N(C)C2=O	6	-1	nt	0	-12	64*
Cc1cc(C)cc(NC(=S)NCCSc2ccc(Cl)cc2)c1	nt	13*	88*	51	-1	-13
Cc1cc2ncc(-c3ncc(C(F)(F)F)cc3Cl)cn2n1	3	-1	29	-8	-9	7
O=[N+]([O-])c1cccc(/C=C/c2nc(C=Nc3ccccc3)c(O)o2)c1	1	11*	8	-13	4	26
CC(=O)Nc1ccc(S(=O)(=O)Nc2ccc(-n3cnnn3)cc2)cc1	-5	-1	nt	nt	-5	-3
Cc1cc(C(=O)NC2CCCc3c2cnn3-c2ccc(C)c(C)c2)n(C)n1 (centres undefined)	13	-1	nt	-58	110*	13
Cc1cnc(C(=O)OCC(=O)Nc2cc(Cl)cc(Cl)c2)cn1	nt	13*	-14	-8	nt	-17
C/C(=N\NC(=O)CNc1cccc(C)c1)c1ccc(Br)s1	-2	12*	39	7	9	22
CCNC(=S)N1N=C2c3ccccc3CCC2C1c1ccc(F)cc1 (centres undefined)	82*	1	21	-8	21	7
O=C(Cn1nnc(-c2ccccc2Cl)n1)N/N=C/c1ccc2c(c1)OCO2	-7	0	76*	-6	-4	-8
C=CCSc1nc2sc3c(c2c(=O)n1CC=C)CCc1ccccc1-3	5	-2	17	42	-2	16
CC(C)Sc1nc(N2CCOCC2)c2c3c(sc2n1)COC(C)(C)C3	8	-1	82*	22	2	10
C1=C(c2ccccc2)N2CCN=C2S1	-10	-9	86*	-12	3	-4
CC(=O)Nc1ccc2nc(NC(=O)COc3cccc(C)c3)sc2c1	-13	11*	-7	5	-3	-14
COc1ccc(OCCSc2nc(C)c(Cc3ccccc3)c(=O)[nH]2)cc1	1	1	-6	3	-3	4
COc1cc(C(=O)N/N=C/c2ccc3c(c2)c2ccccc2n3C)ccc1O	40	38*	nt	-2	20	nt
Cc1cccc(/C=N/NC(=O)c2ccc(NC(=O)c3cccc(Cl)c3)cc2)n1	5	15*	nt	-2	-8	-5
O=C(N/N=C/c1cc(Cl)ccc1O)C(=O)Nc1ccccc1OC(F)(F)C(F)F	96*	4	78*	nt	89*	-15
CN(Cc1c(C(=O)N/N=C/c2cccc(Cl)c2)nnn1-c1nonc1N)c1ccccc1	11	21*	nt	-3	-2	1
O=[N+]([O-])c1cccc(S(=O)(=O)NCCc2ccccc2)c1	-8	1	nt	-5	2	5
CCC1CSC(=Nc2ccc(C)cc2)N1C(=O)CN1C(=O)NC2(CCCC2)C1=O (centres undefined)	5	1	nt	8	-6	-2
O=C(CSc1nc(=O)n2ccccc2n1)N1N=C(c2cccs2)CC1c1ccc(F)cc1 (centres undefined)	-2	2	nt	58*	nt	3
SMILES	CSC inhib	GRIN3A LBD mod	CHOP inh	T cruzi inh	Beta cell apopt	PREPL inhibitor
FC(F)(F)c1cccc(NC(=S)NNC(=S)Nc2ccc(Cl)cc2)c1	132*	nt	56	56*	42	13
COc1cccc(C(=O)Nc2ccc(C)cc2)c1	4	-10	6	7	-3	0
COc1ccc(NC(=O)c2nc3ccccc3s2)cc1	10	-23	-20	-20	-5	0
COc1cccc(C(=O)NN2CCOCC2)c1	3	0	nt	-6	0	10
CCC(=O)Nc1cccc(-c2cc3ccccc3oc2=O)c1	nt	-13	48	-6	-1	-17
COc1ccc(OC)c(N/C(C)=C/C(=O)c2ccccc2)c1	29	-1	23	56*	2	7
O=S(=O)(c1ccc(S(=O)(=O)N2CCCC2)cc1)N1CCCCCC1	11	1	0	8	nt	13
COc1cccc(/C=C2/SC(=S)N(CCCC(=O)Nc3ccc(O)cc3)C2=O)c1	8	1	nt	53	-11	24
COc1ccc(C(=O)N2CCC(c3ccccc3)CC2)c(OC)c1OC	-6	0	8	-17	-6	4
O=C(COc1ccc(Cl)cc1Cl)NN=C1c2ccccc2-c2ccccc21	3	1	85*	0	-7	5
O=[N+]([O-])c1ccc(-c2ccc(/C=N/Nc3nc(NCc4ccccc4)nc(N4CCOCC4)n3)o2)cc1	14	11*	-48	27	26	2
CC(=O)NCC(=O)OC(C(=O)c1ccccc1)c1ccc(Cl)cc1 (centres undefined)	-5	0	-4	-22	2	-1
O=C(COC(=O)c1cncc(Br)c1)NCc1cccs1	-20	-1	nt	nt	-6	19
CCN(CC)c1ccc(NC(=O)c2ccc3c(c2)c(C)c(C)n3C)cc1	2	-6	-14	69*	26	15
Cc1cc(C)c(S(=O)(=O)N(C)CC(=O)NCCCn2ccnc2)c(C)c1	-22	-1	nt	4	-2	-5
CCCC1Cc2nc(Cl)c(C#N)cc2CO1 (centres undefined)	-4	0	2	1	-2	10
Cc1ccc(N2CCN(S(=O)(=O)c3ccc(Cl)s3)CC2C)cc1 (centres undefined)	1	-2	nt	31	3	-8
Cn1cccc1Cc1nnc(SCC(=O)Nc2cccc(Cl)c2)n1-c1ccc(F)cc1	6	-12	75*	-10	-4	12
N#Cc1c(N)nc2c(c1-c1ccc3c(c1)OCO3)CCc1ccccc1-2	82*	-3	57	36	13	35
CCOC(=O)COc1cc(N2C(=O)CSCC2=O)c(Cl)cc1Cl	-24	2	-12	-5	-8	-3
Cc1nn(-c2ccccc2)cc1/C=N/NC(N)=S	-17	-5	12	2	-5	-1
COc1cccc(Cn2c(=O)sc3ccccc3c2=O)c1	-3	0	9	14	-3	-9
